# Calls of active or inactive are those of the source. The rule behind the calls is not given here.
# Key:
# Rattus norvegicus [1] = assay: Ex vivo induction of GST in Sprague-Dawley rat bladder at 7.5 umol/kg/day, po for 10 days measured on day 11 relative to control; assay type: functional
# Summary of the method: (§1)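 Female Sprague-Dawley rats, 6 per group, gavaged with compound at 7.5 µmol/kg/day or soya oil for 10 days and killed on day 11. Bladder homogenized in ice-cold 0.2% Triton X-100 and cleared by centrifugation. NQO1 activity measured by the Ernster method, GST by the Habig method. Reported as treated/control mean ± SEM, ANOVA with Student-Newman-Keuls test.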
# Rattus norvegicus [2] = assay: Ex vivo induction of NQO1 in Sprague-Dawley rat bladder at 7.5 umol/kg/day, po for 10 days measured on day 11 relative to control; assay type: functional; summary of the method: as §1
# [3] = molecular target: T1, Nuclear factor erythroid 2-related factor 2 (Rattus norvegicus) (UniProt O54968); assay: Induction of Nrf-mediated GST-mu protein expression in wild type rat NBT2 cells at 25 uM after 24 hrs Western blot analysis; assay type: functional, cell-based
# T1 sequence (whole entry): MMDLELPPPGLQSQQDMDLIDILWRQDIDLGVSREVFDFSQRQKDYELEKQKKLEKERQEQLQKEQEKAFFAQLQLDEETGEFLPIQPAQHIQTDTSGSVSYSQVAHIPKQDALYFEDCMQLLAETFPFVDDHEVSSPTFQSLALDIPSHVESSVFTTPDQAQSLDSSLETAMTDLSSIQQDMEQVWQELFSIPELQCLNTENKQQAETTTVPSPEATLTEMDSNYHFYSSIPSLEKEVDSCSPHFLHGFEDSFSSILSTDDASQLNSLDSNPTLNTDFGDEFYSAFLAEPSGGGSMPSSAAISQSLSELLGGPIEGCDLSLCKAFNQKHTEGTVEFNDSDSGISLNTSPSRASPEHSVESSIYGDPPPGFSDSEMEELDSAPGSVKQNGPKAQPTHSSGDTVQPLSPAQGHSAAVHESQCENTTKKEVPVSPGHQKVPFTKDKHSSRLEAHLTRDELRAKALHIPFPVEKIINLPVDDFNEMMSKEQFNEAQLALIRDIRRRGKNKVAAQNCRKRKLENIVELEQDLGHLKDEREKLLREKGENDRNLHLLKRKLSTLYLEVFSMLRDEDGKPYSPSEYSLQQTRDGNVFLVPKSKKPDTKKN
# Summary of the method: (§2)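 NBT-II cells transfected with Nrf2 stealth RNAi or control RNAi (0.584 nmol per dish, lipofectamine 2000) for 48 h. Then treated with compound at 25 µM or vehicle for 24 h, with 0.1% DMSO final. Lysates analyzed by Western blot for Nrf2, GCL, GST-α, GST-μ and NQO1, with GAPDH as loading control.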
# NBT2 [4] = assay: Induction of GST-pi protein expression in rat NBT2 cells at 25 to 50 uM after 24 hrs by Western blot analysis; assay type: functional, cell-based
# Summary of the method: (§3)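 NBT-II rat bladder carcinoma cells grown in MEM with 10% FBS. Plated overnight, then exposed to compound at 25 or 50 µM for 24 h, with 0.1% DMSO final. Cells trypsinized, lysed with 1 mM PMSF and sonicated. 25-40 µg protein taken for Western blot, GAPDH as loading control. At least two experiments.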
# NBT2 [5] = assay: Induction of GST-alpha protein expression in Nrf gene knockout rat NBT2 cells at 25 uM after 24 hrs Western blot analysis; assay type: functional, cell-based; summary of the method: as §2
# NBT2 [6] = assay: Induction of GST-alpha protein expression in rat NBT2 cells after 24 hrs by Western blot analysis; assay type: functional, cell-based; summary of the method: as §3
# Rattus norvegicus [7] = assay: Ex vivo induction GST-mu protein expression in Sprague-Dawley rat bladder at 7.5 umol/kg/day, po for 10 days measured on day 11 by Western blot analysis; assay type: functional, organism-based
# Summary of the method: (§4)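 Female Sprague-Dawley rats, 3 per group, gavaged once daily with compound at 7.5 µmol/kg or soya oil vehicle for 10 days. Killed on day 11. Bladder homogenized in 10 mM Tris-HCl pH 7.4, 0.25 M sucrose, 1 mM PMSF, 1 µg/ml leupeptin. 25-40 µg protein run by SDS-PAGE, then Western blot, with GAPDH as loading control.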
# Rattus norvegicus [8] = assay: Ex vivo induction of NQO1 in Sprague-Dawley rat liver at 7.5 umol/kg/day, po for 10 days measured on day 11 relative to control; assay type: functional
# Summary of the method: (§5)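 Organs taken from the same rats used for the bladder study: female Sprague-Dawley, compound at 7.5 µmol/kg/day by gavage or soya oil for 10 days, killed on day 11. GI contents rinsed out under cold water and tissues stored at −80°C. Homogenized in 0.2% Triton X-100 and centrifuged. Supernatant NQO1 activity measured by the Ernster method, expressed as treated/control.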
# Rattus norvegicus [9] = assay: Ex vivo induction of NQO1 in Sprague-Dawley rat jejunum at 7.5 umol/kg/day, po for 10 days measured on day 11 relative to control; assay type: functional; summary of the method: as §5
# NBT2 [10] = assay: Induction of GST-mu protein expression in Nrf gene knockout rat NBT2 cells at 25 uM after 24 hrs Western blot analysis; assay type: functional, cell-based; summary of the method: as §2
# Rattus norvegicus [11] = assay: Ex vivo induction of NQO1 in Sprague-Dawley rat ileum at 7.5 umol/kg/day, po for 10 days measured on day 11 relative to control; assay type: functional; summary of the method: as §5
# NBT2 [12] = assay: Induction of NQO1 protein expression in Nrf gene knockout rat NBT2 cells at 25 uM after 24 hrs Western blot analysis; assay type: functional, cell-based; summary of the method: as §2
# Rattus norvegicus [13] = assay: Ex vivo induction of NQO1 in Sprague-Dawley rat lung at 7.5 umol/kg/day, po for 10 days measured on day 11 relative to control; assay type: functional; summary of the method: as §5
# [14] = molecular target: T1, Nuclear factor erythroid 2-related factor 2 (Rattus norvegicus); assay: Induction of Nrf-mediated GST-alpha protein expression in wild type rat NBT2 cells at 25 uM after 24 hrs Western blot analysis; assay type: functional, cell-based; summary of the method: as §2
# Rattus norvegicus [15] = assay: Ex vivo induction of NQO1 in Sprague-Dawley rat duodenum at 7.5 umol/kg/day, po for 10 days measured on day 11 relative to control; assay type: functional; summary of the method: as §5
# NBT2 [16] = assay: Induction of GCL protein expression in Nrf gene knockout rat NBT2 cells at 25 uM after 24 hrs Western blot analysis; assay type: functional, cell-based; summary of the method: as §2
# Rattus norvegicus [17] = assay: Ex vivo induction of NQO1 in Sprague-Dawley rat colon at 7.5 umol/kg/day, po for 10 days measured on day 11 relative to control; assay type: functional; summary of the method: as §5
# Rattus norvegicus [18] = assay: Ex vivo induction of NQO1 in Sprague-Dawley rat stomach at 7.5 umol/kg/day, po for 10 days measured on day 11 relative to control; assay type: functional; summary of the method: as §5
# NBT2 [19] = assay: Induction of GCL protein expression in rat NBT2 cells at 25 to 50 uM after 24 hrs by Western blot analysis; assay type: functional, cell-based; summary of the method: as §3
# Rattus norvegicus [20] = assay: Ex vivo induction GST-pi protein expression in Sprague-Dawley rat bladder at 7.5 umol/kg/day, po for 10 days measured on day 11 by Western blot analysis; assay type: functional, organism-based; summary of the method: as §4
# [21] = molecular target: T1, Nuclear factor erythroid 2-related factor 2 (Rattus norvegicus); assay: Induction of Nrf-mediated NQO1 protein expression in wild type rat NBT2 cells at 25 uM after 24 hrs Western blot analysis; assay type: functional, cell-based; summary of the method: as §2
# NBT2 [22] = assay: Induction of Nrf protein expression in Nrf gene knockout rat NBT2 cells at 25 uM after 24 hrs Western blot analysis; assay type: functional, cell-based; summary of the method: as §2
# Rattus norvegicus [23] = assay: Ex vivo induction GST-alpha protein expression in Sprague-Dawley rat bladder at 7.5 umol/kg/day, po for 10 days measured on day 11 by Western blot analysis; assay type: functional, organism-based; summary of the method: as §4
# Rattus norvegicus [24] = assay: Ex vivo induction of NQO1 in Sprague-Dawley rat kidney at 7.5 umol/kg/day, po for 10 days measured on day 11 relative to control; assay type: functional; summary of the method: as §5
# [25] = molecular target: T1, Nuclear factor erythroid 2-related factor 2 (Rattus norvegicus); assay: Induction of Nrf-mediated GCL protein expression in wild type rat NBT2 cells at 25 uM after 24 hrs Western blot analysis; assay type: functional, cell-based; summary of the method: as §2
# NBT2 [26] = assay: Induction of GST-mu protein expression in rat NBT2 cells after 24 hrs by Western blot analysis; assay type: functional, cell-based; summary of the method: as §3
# [27] = molecular target: T1, Nuclear factor erythroid 2-related factor 2 (Rattus norvegicus); assay: Induction of Nrf in wild type rat NBT2 cells at 25 uM after 24 hrs Western blot analysis; assay type: functional, cell-based; summary of the method: as §2
# Rattus norvegicus [28] = assay: Ex vivo induction GCL protein expression in Sprague-Dawley rat bladder at 7.5 umol/kg/day, po for 10 days measured on day 11 by Western blot analysis; assay type: functional, organism-based; summary of the method: as §4
# NBT2 [29] = assay: Induction of NQO1 protein expression in rat NBT2 cells after 24 hrs by Western blot analysis; assay type: functional, cell-based; summary of the method: as §3
# [30] = Dissociation constant, pKa of the compound; assay type: physicochemical
smiles,measurement,setting,value
O=c1ccss1,fold change (FC),Rattus norvegicus [1],1.01
same,fold change (FC),Rattus norvegicus [2],1.26
S=c1ssc(S)c1-c1ccccc1,fold change (FC),Rattus norvegicus [1],1.03
same,fold change (FC),Rattus norvegicus [2],1.11
O=c1ssc2c1CCC2,fold change (FC),Rattus norvegicus [1],1.11
same,fold change (FC),Rattus norvegicus [2],1.24
COC(=O)c1cssc1=S,Activity,[3],Active
same,Activity,NBT2 [4],inactive
same,Activity,NBT2 [5],inactive
same,Activity,NBT2 [6],Dose-dependent effect
same,Activity,Rattus norvegicus [7],Active
same,fold change (FC),Rattus norvegicus [8],1.07
same,fold change (FC),Rattus norvegicus [9],1.13
same,Activity,NBT2 [10],inactive
same,fold change (FC),Rattus norvegicus [11],0.95
same,Activity,NBT2 [12],inactive
same,fold change (FC),Rattus norvegicus [13],1.07
same,Activity,[14],Active
same,fold change (FC),Rattus norvegicus [15],1.17
same,fold change (FC),Rattus norvegicus [1],2.69
same,Activity,NBT2 [16],inactive
same,fold change (FC),Rattus norvegicus [17],0.89
same,fold change (FC),Rattus norvegicus [18],2.36
same,Activity,NBT2 [19],Active
same,Activity,Rattus norvegicus [20],inactive
same,Activity,[21],Active
same,Activity,NBT2 [22],inactive
same,Activity,Rattus norvegicus [23],Active
same,fold change (FC),Rattus norvegicus [24],1.45
same,Activity,[25],Active
same,Activity,NBT2 [26],Dose-dependent effect
same,Activity,[27],Active
same,fold change (FC),Rattus norvegicus [2],5.05
same,Activity,Rattus norvegicus [28],Active
same,Activity,NBT2 [29],Dose-dependent effect
CC1Cc2ssc(=S)c2C1 (stereo not given),fold change (FC),Rattus norvegicus [1],1.31
same,fold change (FC),Rattus norvegicus [2],1.81
Cc1cc(=S)ss1,fold change (FC),Rattus norvegicus [1],1.08
same,fold change (FC),Rattus norvegicus [2],1.23
Oc1ccc(-c2cc(=S)ss2)cc1,fold change (FC),Rattus norvegicus [1],0.95
same,fold change (FC),Rattus norvegicus [2],1.02
O=C(O)c1cssc1=S,pKa,[30],2.8
same,fold change (FC),Rattus norvegicus [1],2.11
same,fold change (FC),Rattus norvegicus [2],3.69
COC(=O)c1c(C)ssc1=S,fold change (FC),Rattus norvegicus [1],1.24
same,fold change (FC),Rattus norvegicus [2],1.24
COC(=O)C1CCc2c1ssc2=S (stereo not given),fold change (FC),Rattus norvegicus [8],1.1
same,fold change (FC),Rattus norvegicus [9],1.11
same,fold change (FC),Rattus norvegicus [11],1.07
same,fold change (FC),Rattus norvegicus [13],1.08
same,fold change (FC),Rattus norvegicus [15],1.14
same,fold change (FC),Rattus norvegicus [1],2.31
same,fold change (FC),Rattus norvegicus [17],1.07
same,fold change (FC),Rattus norvegicus [18],1.98
same,fold change (FC),Rattus norvegicus [24],1.76
same,fold change (FC),Rattus norvegicus [2],4.39
CC1CCc2c1ssc2=S (stereo not given),fold change (FC),Rattus norvegicus [1],1.3
same,fold change (FC),Rattus norvegicus [2],1.91
S=c1ccss1 [DITHIOLETHIONE],fold change (FC),Rattus norvegicus [8],1.3
same,fold change (FC),Rattus norvegicus [9],2.31
same,fold change (FC),Rattus norvegicus [11],1.76
same,fold change (FC),Rattus norvegicus [13],1.37
same,fold change (FC),Rattus norvegicus [15],5.6
same,fold change (FC),Rattus norvegicus [1],1.7
same,fold change (FC),Rattus norvegicus [17],1.81
same,fold change (FC),Rattus norvegicus [18],5.31
same,fold change (FC),Rattus norvegicus [24],1.82
same,fold change (FC),Rattus norvegicus [2],2.78
Cc1ssc(=S)c1C(=O)O,fold change (FC),Rattus norvegicus [1],0.99
same,fold change (FC),Rattus norvegicus [2],1.1

# From ChEMBL document CHEMBL1177701, “Synthesis, biological evaluation, and structure-activity relationships of dithiolethiones as inducers of cytoprotective phase 2 enzymes” (J Med Chem, 2010)
